Source: ChEMBL document CHEMBL1136923, “Highly potent, orally available anti-inflammatory broad-spectrum chemokine inhibitors” (J Med Chem, 2009)

Tests used:
Assay type in all cases: functional, cell-based
Settings in all cases: THP-1
[1] = target: C-C chemokine receptor type 2 (Homo sapiens) (UniProt P41597); assay: Antagonist activity at CCR2 in human THP1 cells assessed as inhibition of CCL2-induced chemotaxis at 100 nM after 2 hrs by microtiter format trans-well migration assay
In short: (§1)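 Microtiter trans-well migration assay in Gey's balanced salt solution with 1 mg/mL endotoxin-free BSA, no fetal calf serum. Migration ran 2 h at 37 °C. Compounds dissolved in DMSO and added to both top and bottom compartments, final DMSO 1%.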

[2] = target: C-C chemokine receptor type 2 (Homo sapiens) (UniProt P41597); assay: Antagonist activity at CCR2 in human THP1 cells assessed as inhibition of CCL2-induced chemotaxis at 10 nM after 2 hrs by microtiter format trans-well migration assay; in short: as §1
[3] = target: C-C chemokine receptor type 2 (Homo sapiens) (UniProt P41597); assay: Antagonist activity at CCR2 in human THP1 cells assessed as inhibition of CCL2-induced chemotaxis at 0.1 nM after 2 hrs by microtiter format trans-well migration assay; in short: as §1
[4] = target: C-C chemokine receptor type 2 (Homo sapiens) (UniProt P41597); assay: Antagonist activity at CCR2 in human THP1 cells assessed as inhibition of CCL2-induced chemotaxis at 1000 nM after 2 hrs by microtiter format trans-well migration assay; in short: as §1
[5] = target: C-C chemokine receptor type 2 (Homo sapiens) (UniProt P41597); assay: Antagonist activity at CCR2 in human THP1 cells assessed as inhibition of CCL2-induced chemotaxis at 1 nM after 2 hrs by microtiter format trans-well migration assay; in short: as §1
[6] = target: C-C chemokine receptor type 2 (Homo sapiens) (UniProt P41597); assay: Antagonist activity at CCR2 in human THP1 cells assessed as inhibition of CCL2-induced chemotaxis after 2 hrs by microtiter format trans-well migration assay; in short: as §1
[7] = target: C-C chemokine receptor type 2 (Homo sapiens) (UniProt P41597); assay: Antagonist activity at CCR2 in human THP1 cells assessed as inhibition of CCL2-induced chemotaxis at 0.01 nM after 2 hrs by microtiter format trans-well migration assay; in short: as §1

C-C chemokine receptor type 2 (Homo sapiens), sequence (P41597 whole entry, looked up): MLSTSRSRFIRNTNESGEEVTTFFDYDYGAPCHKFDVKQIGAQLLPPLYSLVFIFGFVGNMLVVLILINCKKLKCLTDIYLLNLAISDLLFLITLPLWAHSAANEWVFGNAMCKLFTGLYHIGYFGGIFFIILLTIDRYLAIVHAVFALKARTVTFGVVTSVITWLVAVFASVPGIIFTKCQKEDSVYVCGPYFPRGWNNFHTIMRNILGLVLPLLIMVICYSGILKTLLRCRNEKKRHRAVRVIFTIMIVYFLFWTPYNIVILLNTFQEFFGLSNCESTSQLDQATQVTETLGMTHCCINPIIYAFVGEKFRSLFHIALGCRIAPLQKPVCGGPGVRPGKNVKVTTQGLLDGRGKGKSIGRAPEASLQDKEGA

ED50 [6] [nM]	Compound	also measured
5	CCCCCC1CCC(C(=O)N[C@H]2CCCCNC2=O)CC1 (stereo partly specified)	
0.8	O=C(CC12CC3CC(CC(C3)C1)C2)N[C@H]1CCCCNC1=O	
7	CCCCCC12CCC(C(=O)N[C@H]3CCCCNC3=O)(CC1)CC2	
0.8	O=C(N[C@H]1CCCCNC1=O)C1=CCCCC1	
0.08	CC(C)CCC(C)(C)C(=O)N[C@H]1CCCCNC1=O	
1	C=CCC(C)(C)C(=O)N[C@H]1CCCCNC1=O	

Continued, compound first:

Compound	ED50 [6] [nM]	also measured
CCCCCCCCCCC(C)(C)C(=O)N[C@@H]1CCCCNC1=O	4.5	inhibition [1]: 101%; inhibition [2]: 69%; inhibition [3]: 20%; inhibition [4]: 98.5%; inhibition [5]: 36%; inhibition [7]: 5%
CCCC(C)(C)C(=O)N[C@H]1CCCCNC1=O	0.5	
CC(C)=CCC(C)(C)C(=O)N[C@H]1CCCCNC1=O	0.2	
CCCCCCCCC/C=C(\C)C(=O)N[C@H]1CCCCNC1=O	10	
